As usually defined, the IC50 is the concentration that gives 50% inhibition. Low values mean greater potency in that assay, high ones weaker potency in that assay.

Experimental findings from ChEMBL document CHEMBL4251567 (Eur J Med Chem, 2018) are described below.

The target of one test is Histone deacetylase. In words: Inhibition of HDAC in human HeLa-S3 cell lysates preincubated for 15 mins followed by HDAC-Glo substrate addition measured after 35 mins by fluorimetric method. In kind it is protein assay.
For test [1], the target named is T1, Histone deacetylase (Homo sapiens) (UniProt Q13547+O15379+Q9UBN7+Q92769+Q9UQL6+Q8WUI4+Q9BY41+Q96DB2+P56524+Q9UKV0+Q969S8). The experiment in a line: Inhibition of HDAC in human HeLa-S3 cell lysates assessed as residual activity at 2 x 10^-4 M preincubated for 15 mins followed by HDAC-Glo substrate addition measured after 35 mins by fluorimetric method relative to control. In kind it is protein assay. The method, boiled down:
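Lysate (1 μg total protein) in HDAC-Glo buffer was preincubated with inhibitor in DMSO for 15 min at room temperature. HDAC-Glo substrate/developer reagent was added and luminescence read after 35 min. Concentrations are final. Signal corrected for a no-lysate blank; % of DMSO control.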

Test [2] has as its target T1, Histone deacetylase (Homo sapiens). The experiment in a line: Inhibition of HDAC in human HeLa-S3 cell lysates assessed as residual activity at 1 x 10^-4 M preincubated for 15 mins followed by HDAC-Glo substrate addition measured after 35 mins by […] relative to control. In kind it is protein assay.
The target is the same in test [3]. In words: Inhibition of HDAC in human HeLa-S3 cell lysates assessed as residual activity at 2.5 x 10^-5 M preincubated for 15 mins followed by HDAC-Glo substrate addition measured after 35 mins by […] relative to control. In kind it is protein assay.
The target is the same in test [4]. The experiment in a line: Inhibition of HDAC in human HeLa-S3 cell lysates assessed as residual activity at 1.25 x 10^-5 M preincubated for 15 mins followed by HDAC-Glo substrate addition measured after 35 mins by […] relative to control. In kind it is protein assay.
Test [5] concerns the target T2, Histone deacetylase 8 (Homo sapiens) (UniProt Q9BY41).
T2 sequence (whole entry): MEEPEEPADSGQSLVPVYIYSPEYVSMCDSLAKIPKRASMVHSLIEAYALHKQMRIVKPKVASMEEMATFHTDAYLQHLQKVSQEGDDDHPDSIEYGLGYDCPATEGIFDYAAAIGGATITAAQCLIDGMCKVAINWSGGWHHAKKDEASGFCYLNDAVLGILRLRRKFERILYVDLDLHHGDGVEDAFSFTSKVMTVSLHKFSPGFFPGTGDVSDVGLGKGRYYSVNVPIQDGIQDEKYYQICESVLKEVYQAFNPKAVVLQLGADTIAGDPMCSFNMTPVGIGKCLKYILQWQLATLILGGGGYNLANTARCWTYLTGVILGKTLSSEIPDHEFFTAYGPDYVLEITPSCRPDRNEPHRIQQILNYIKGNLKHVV
In words: Inhibition of human recombinant full-length C-terminal His-tagged HDAC8 expressed in baculovirus infected Sf9 insect cell assessed as remaining activity at 4 x 10^-7 M preincubated for 15 mins followed by HDAC-Glo substrate addition measured after 30 mins by fluorimetric method rel;ative to control. The method, boiled down:
(§1)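 Recombinant HDAC8 (75 ng) preincubated 15 min at RT with inhibitor in DMSO in HDAC-Glo buffer. HDAC-Glo reagent added and luminescence read 30 min later. Background taken from a reaction without enzyme; activity as % of DMSO control.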

For test [6], the target named is T2, Histone deacetylase 8 (Homo sapiens). In words: Inhibition of human recombinant full-length C-terminal His-tagged HDAC8 expressed in baculovirus infected Sf9 insect cell assessed as remaining activity at 8 x 10^-7 M preincubated for 15 mins followed by HDAC-Glo substrate addition measured after 30 mins by fluorimetric method rel;ative to control. The method, boiled down:
as §1

Test [7] deals with Histone deacetylase 1 (Homo sapiens) (UniProt Q13547). The experiment in a line: Inhibition of HDAC1 in human HeLa-S3 cell lysates assessed as remaining activity at 4.8 x 10^-5 M preincubated for 15 mins followed by HDAC-Glo substrate addition measured after 30 to 40 mins by […] relative to control. The gist of the method:
(§2)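 HDAC1 was captured from HeLa-S3 lysate (100 μg/mL) onto wells precoated with anti-HDAC1 antibody (10 μg/mL, carbonate buffer pH 9.4) and milk-blocked, 1 h at 4 °C, then washed. Inhibitor in DMSO was added in HDAC-Glo buffer for 15 min at room temperature. HDAC-Glo reagent was added and luminescence read after 30-40 min. Concentrations are final. No-antibody background subtracted; % of DMSO control.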

Test [8] shares this target. The experiment in a line: Inhibition of HDAC1 in human HeLa-S3 cell lysates assessed as remaining activity at 2.4 x 10^-5 M preincubated for 15 mins followed by HDAC-Glo substrate addition measured after 30 to 40 mins by […] relative to control. The method, boiled down:
as §2

For test [9] the target is unchanged. The experiment in a line: Inhibition of HDAC1 in human HeLa-S3 cell lysates assessed as remaining activity at 1.2 x 10^-5 M preincubated for 15 mins followed by HDAC-Glo substrate addition measured after 30 to 40 mins by […] relative to control. The gist of the method: as §2
The target is the same in test [10]. In words: Inhibition of HDAC1 in human HeLa-S3 cell lysates assessed as remaining activity at 6 x 10^-6 M preincubated for 15 mins followed by HDAC-Glo substrate addition measured after 30 to 40 mins by […] relative to control. The method, boiled down: as §2
Test [11] shares this target. The experiment in a line: Inhibition of HDAC1 in human HeLa-S3 cell lysates assessed as remaining activity at 3 x 10^-6 M preincubated for 15 mins followed by HDAC-Glo substrate addition […] relative to control.
The target in test [12] is Histone deacetylase 2 (Homo sapiens) (UniProt Q92769). The experiment in a line: Inhibition of HDAC2 in human HeLa-S3 cell lysates assessed as remaining activity at 4.8 x 10^-5 M preincubated for 15 mins followed by HDAC-Glo substrate addition measured after 30 to 40 mins by […] relative to control. The method, boiled down: (§3)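 Same antibody-capture format as the other class I isoforms. HeLa-S3 lysate added at 100 μg/mL for HDAC1 and HDAC2, 1 h at 4 °C, then washed. Inhibitor in DMSO preincubated 15 min at RT; HDAC-Glo reagent added and luminescence read after 30-40 min. Concentrations are final. Signal corrected against a well without antibody; activity expressed as % of DMSO control.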
Histone deacetylase 2 (Homo sapiens), sequence (Q92769 whole entry, canonical isoform): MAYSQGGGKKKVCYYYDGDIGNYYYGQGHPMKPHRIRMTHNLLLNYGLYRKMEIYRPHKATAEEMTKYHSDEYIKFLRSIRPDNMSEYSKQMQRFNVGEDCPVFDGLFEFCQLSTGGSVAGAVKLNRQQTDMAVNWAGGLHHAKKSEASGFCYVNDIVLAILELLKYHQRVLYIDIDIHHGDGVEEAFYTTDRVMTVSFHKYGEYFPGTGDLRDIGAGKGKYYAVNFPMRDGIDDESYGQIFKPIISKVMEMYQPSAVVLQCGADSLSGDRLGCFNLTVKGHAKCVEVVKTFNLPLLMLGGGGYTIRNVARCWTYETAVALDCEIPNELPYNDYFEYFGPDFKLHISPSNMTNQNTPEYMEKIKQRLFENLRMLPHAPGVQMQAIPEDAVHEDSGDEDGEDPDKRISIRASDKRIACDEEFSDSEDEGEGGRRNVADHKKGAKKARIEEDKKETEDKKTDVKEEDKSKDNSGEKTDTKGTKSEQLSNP

Test [13] shares this target. The experiment in a line: Inhibition of HDAC2 in human HeLa-S3 cell lysates assessed as remaining activity at 2.4 x 10^-5 M preincubated for 15 mins followed by HDAC-Glo substrate addition measured after 30 to 40 mins by fluorimetric method relative to control. The method, boiled down: as §3
Test [14] shares this target. The experiment in a line: Inhibition of HDAC2 in human HeLa-S3 cell lysates assessed as remaining activity at 1.2 x 10^-5 M preincubated for 15 mins followed by HDAC-Glo substrate addition measured after 30 to 40 mins by […] relative to control. The method, boiled down:
as §3

Test [15] shares this target. The experiment in a line: Inhibition of HDAC2 in human HeLa-S3 cell lysates assessed as remaining activity at 6 x 10^-6 M preincubated for 15 mins followed by HDAC-Glo substrate addition measured after 30 to 40 mins by […] relative to control. The gist of the method:
as §3

The target is the same in test [16]. In words: Inhibition of HDAC2 in human HeLa-S3 cell lysates assessed as remaining activity at 3 x 10^-6 M preincubated for 15 mins followed by HDAC-Glo substrate addition measured after 30 to 40 mins by fluorimetric method relative to control. The method, boiled down:
as §3

Test [17] deals with Histone deacetylase 3 (Homo sapiens) (UniProt O15379). The experiment in a line: Inhibition of HDAC3 in human HeLa-S3 cell lysates assessed as remaining activity at 4.8 x 10^-5 M preincubated for 15 mins followed by HDAC-Glo substrate addition measured after 30 to 40 mins by […] relative to control. The method, boiled down:
(§4)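 Antibody-capture (ELISA-type) assay: HDAC antibody coated in carbonate/bicarbonate buffer pH 9.4, wells blocked with 5% milk in TBST. HeLa-S3 lysate added at 1 mg/mL for HDAC3, 1 h at 4 °C, then washed. Inhibitor in DMSO preincubated 15 min at RT in HDAC-Glo buffer. HDAC-Glo reagent added, luminescence read after 30-40 min. Concentrations are final. Background = no-antibody well; activity given as % of DMSO control.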

For test [18] the target is unchanged. The experiment in a line: Inhibition of HDAC3 in human HeLa-S3 cell lysates assessed as remaining activity at 2.4 x 10^-5 M preincubated for 15 mins followed by HDAC-Glo substrate addition measured after 30 to 40 mins by […] relative to control. The gist of the method: as §4
Test [19] shares this target. The experiment in a line: Inhibition of HDAC3 in human HeLa-S3 cell lysates assessed as remaining activity at 1.2 x 10^-5 M preincubated for 15 mins followed by HDAC-Glo substrate addition measured after 30 to 40 mins by […] relative to control. The gist of the method:
as §4

Test [20] has the same target. The experiment in a line: Inhibition of HDAC3 in human HeLa-S3 cell lysates assessed as remaining activity at 6 x 10^-6 M preincubated for 15 mins followed by HDAC-Glo substrate addition measured after 30 to 40 mins by […] relative to control. The gist of the method: as §4
For test [21] the target is unchanged. In words: Inhibition of HDAC3 in human HeLa-S3 cell lysates assessed as remaining activity at 3 x 10^-6 M preincubated for 15 mins followed by HDAC-Glo substrate addition measured after 30 to 40 mins by fluorimetric method relative to control. The method, boiled down:
as §4

Histone deacetylase 1 (Homo sapiens), sequence (Q13547 whole entry): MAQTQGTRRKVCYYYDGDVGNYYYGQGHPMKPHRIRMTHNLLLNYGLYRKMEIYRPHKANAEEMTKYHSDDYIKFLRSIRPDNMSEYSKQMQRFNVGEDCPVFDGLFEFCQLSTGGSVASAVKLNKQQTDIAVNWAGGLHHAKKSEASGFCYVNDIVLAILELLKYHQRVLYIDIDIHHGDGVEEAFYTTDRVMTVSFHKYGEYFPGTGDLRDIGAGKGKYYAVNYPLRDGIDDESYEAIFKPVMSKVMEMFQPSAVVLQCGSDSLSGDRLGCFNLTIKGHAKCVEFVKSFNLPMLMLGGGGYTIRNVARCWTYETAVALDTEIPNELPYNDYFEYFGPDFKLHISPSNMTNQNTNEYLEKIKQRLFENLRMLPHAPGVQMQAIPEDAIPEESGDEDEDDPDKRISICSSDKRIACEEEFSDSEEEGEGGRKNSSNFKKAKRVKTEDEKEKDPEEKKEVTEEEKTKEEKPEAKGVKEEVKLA
Histone deacetylase 3 (Homo sapiens), sequence (O15379 whole entry): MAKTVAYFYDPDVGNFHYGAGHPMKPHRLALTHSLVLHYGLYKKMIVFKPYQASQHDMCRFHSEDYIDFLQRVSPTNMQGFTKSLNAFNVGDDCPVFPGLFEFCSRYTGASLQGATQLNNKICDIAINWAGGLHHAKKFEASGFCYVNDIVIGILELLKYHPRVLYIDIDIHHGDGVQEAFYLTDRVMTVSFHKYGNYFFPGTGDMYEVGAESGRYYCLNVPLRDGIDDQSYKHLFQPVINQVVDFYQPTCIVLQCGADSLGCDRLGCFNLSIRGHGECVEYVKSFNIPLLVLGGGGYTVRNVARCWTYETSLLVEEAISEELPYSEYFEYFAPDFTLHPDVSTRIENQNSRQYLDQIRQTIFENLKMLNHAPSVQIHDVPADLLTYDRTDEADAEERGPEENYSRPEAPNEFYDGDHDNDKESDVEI

Take `O=C(CCC(CCCC(=O)Nc1ccccc1)c1ccccc1)NO` (configuration not stated): the IC50 on Histone deacetylase was determined as 65 µM. Moreover, the Activity in [1] came out at 15%; in test [2] it was 32%; in test [3] it was 88%; in test [4], 104%; in test [5], 48%; in [6], 29%. For the same compound, the Activity was found to be 19% in test [7]; 34% in test [8]; 53% in test [9]; 63% in test [10]; 74% in test [11]; 22% in test [12]. Besides, the Activity came out at 33% in test [13]; 53% in test [14]; 68% in test [15]; 72% in [16]; 30% in test [17]; 53% in test [18]. The Activity was found to be 64% in test [19], 74% in test [20] and 88% in test [21].
